# Data from ChEMBL document CHEMBL4152188, “Design, synthesis and biological evaluation of C(4) substituted monobactams as antibacterial agents against multidrug-resistant Gram-negative bacteria” (Eur J Med Chem, 2018).
# Columns and labels:
# Format in all cases: functional
# [1] = test system: Klebsiella pneumoniae; test: Selectivity index, ratio of MIC for against KPC-2 producing Klebsiella pneumoniae isolate 212423 to MIC for against KPC-2 producing Klebsiella pneumoniae isolate 212423 in presence of BPL
# [2] = test system: Pseudomonas aeruginosa; test: Antibacterial activity against IMP-4 producing Pseudomonas aeruginosa isolate 209321 after 18 hrs by CLSI broth microdilution method; conditions: isolate 209321, 18 h
# [3] = test system: Klebsiella pneumoniae; test: Antibacterial activity against KPC-2 producing Klebsiella pneumoniae isolate 212229 after 18 hrs by CLSI broth microdilution method; conditions: isolate 212229, 18 h
# [4] = test system: Escherichia coli; test: Antibacterial activity against extended-spectrum beta-lactamase producing Escherichia coli isolate 208687 after 18 hrs in presence of BPL by CLSI broth microdilution method; conditions: isolate 208687, 18 h
# In short: (§1)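 CLSI broth microdilution against clinical isolates (ESBL E. coli, KPC-2 MDR K. pneumoniae, IMP-4 MDR P. aeruginosa; five per species). Iron limitation: Mueller-Hinton broth supplemented with 16 mg/liter 2,2'-bipyridyl to complex iron and induce iron uptake systems. Read-out: MIC.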
# [5] = test system: Pseudomonas aeruginosa; test: Antibacterial activity against IMP-4 producing Pseudomonas aeruginosa isolate 207272 after 18 hrs in presence of BPL by CLSI broth microdilution method; conditions: isolate 207272, 18 h; in short: as §1
# [6] = test system: Klebsiella pneumoniae; test: Antibacterial activity against KPC-2 producing Klebsiella pneumoniae isolate 212423 after 18 hrs in presence of BPL by CLSI broth microdilution method; conditions: isolate 212423, 18 h; in short: as §1
# [7] = test system: Escherichia coli; test: Selectivity index, ratio of MIC for against Escherichia coli isolate 210737 to MIC for Escherichia coli isolate 210737 in presence of BPL
# [8] = test system: Escherichia coli; test: Antibacterial activity against Escherichia coli isolate 210737 after 18 hrs in presence of BPL by CLSI broth microdilution method; conditions: isolate 210737, 18 h; in short: as §1
# [9] = test system: Klebsiella pneumoniae; test: Antibacterial activity against KPC-2 producing Klebsiella pneumoniae isolate 209735 after 18 hrs by CLSI broth microdilution method; conditions: isolate 209735, 18 h
# [10] = test system: Pseudomonas aeruginosa; test: Selectivity index, ratio of MIC for against IMP-4 producing Pseudomonas aeruginosa isolate 208247 to MIC for against IMP-4 producing Pseudomonas aeruginosa isolate 208247 in presence of BPL
# [11] = test system: Pseudomonas aeruginosa; test: Antibacterial activity against IMP-4 producing Pseudomonas aeruginosa isolate 208247 after 18 hrs by CLSI broth microdilution method; conditions: isolate 208247, 18 h
# [12] = test system: Pseudomonas aeruginosa; test: Antibacterial activity against IMP-4 producing Pseudomonas aeruginosa isolate 209471 after 18 hrs by CLSI broth microdilution method; conditions: isolate 209471, 18 h
# [13] = test system: Pseudomonas aeruginosa; test: Antibacterial activity against IMP-4 producing Pseudomonas aeruginosa isolate 207272 after 18 hrs by CLSI broth microdilution method; conditions: isolate 207272, 18 h
# [14] = test system: Pseudomonas aeruginosa; test: Antibacterial activity against IMP-4 producing Pseudomonas aeruginosa isolate 212886 after 18 hrs in presence of BPL by CLSI broth microdilution method; conditions: isolate 212886, 18 h; in short: as §1
# [15] = test system: Klebsiella pneumoniae; test: Selectivity index, ratio of MIC for against KPC-2 producing Klebsiella pneumoniae isolate 209735 to MIC for against KPC-2 producing Klebsiella pneumoniae isolate 209735 in presence of BPL
# [16] = test system: Klebsiella pneumoniae; test: Antibacterial activity against KPC-2 producing Klebsiella pneumoniae isolate 212232 after 18 hrs by CLSI broth microdilution method; conditions: isolate 212232, 18 h
# [17] = test system: Escherichia coli; test: Selectivity index, ratio of MIC for against extended-spectrum beta-lactamase producing Escherichia coli isolate 208687 to MIC for extended-spectrum beta-lactamase producing Escherichia coli isolate 208687 in presence of BPL
# [18] = test system: Pseudomonas aeruginosa; test: Antibacterial activity against IMP-4 producing Pseudomonas aeruginosa isolate 208247 after 18 hrs in presence of BPL by CLSI broth microdilution method; conditions: isolate 208247, 18 h; in short: as §1
# [19] = test system: Pseudomonas aeruginosa; test: Selectivity index, ratio of MIC for against IMP-4 producing Pseudomonas aeruginosa isolate 207272 to MIC for against IMP-4 producing Pseudomonas aeruginosa isolate 207272 in presence of BPL
# [20] = test system: Klebsiella pneumoniae; test: Antibacterial activity against KPC-2 producing Klebsiella pneumoniae isolate 209735 after 18 hrs in presence of BPL by CLSI broth microdilution method; conditions: isolate 209735, 18 h; in short: as §1
# [21] = test system: Escherichia coli; test: Antibacterial activity against extended-spectrum beta-lactamase producing Escherichia coli isolate 212648 after 18 hrs by CLSI broth microdilution method; conditions: isolate 212648, 18 h
# [22] = test system: Pseudomonas aeruginosa; test: Antibacterial activity against IMP-4 producing Pseudomonas aeruginosa isolate 212886 after 18 hrs by CLSI broth microdilution method; conditions: isolate 212886, 18 h
# [23] = test system: Escherichia coli; test: Antibacterial activity against extended-spectrum beta-lactamase producing Escherichia coli isolate 106342 after 18 hrs by CLSI broth microdilution method; conditions: isolate 106342, 18 h
# [24] = test system: Escherichia coli; test: Antibacterial activity against extended-spectrum beta-lactamase producing Escherichia coli isolate 212648 after 18 hrs in presence of BPL by CLSI broth microdilution method; conditions: isolate 212648, 18 h; in short: as §1
# [25] = test system: Pseudomonas aeruginosa; test: Selectivity index, ratio of MIC for against IMP-4 producing Pseudomonas aeruginosa isolate 212886 to MIC for against IMP-4 producing Pseudomonas aeruginosa isolate 212886 in presence of BPL
# [26] = test system: Escherichia coli; test: Selectivity index, ratio of MIC for against extended-spectrum beta-lactamase producing Escherichia coli isolate 212648 to MIC for extended-spectrum beta-lactamase producing Escherichia coli isolate 212648 in presence of BPL
# [27] = test system: Escherichia coli; test: Antibacterial activity against Escherichia coli isolate 210737 after 18 hrs by CLSI broth microdilution method; conditions: isolate 210737, 18 h
# [28] = test system: Escherichia coli; test: Antibacterial activity against extended-spectrum beta-lactamase producing Escherichia coli isolate 209285 after 18 hrs in presence of BPL by CLSI broth microdilution method; conditions: isolate 209285, 18 h; in short: as §1
# [29] = test system: Escherichia coli; test: Selectivity index, ratio of MIC for against extended-spectrum beta-lactamase producing Escherichia coli isolate 209285 to MIC for extended-spectrum beta-lactamase producing Escherichia coli isolate 209285 in presence of BPL
# [30] = test system: Klebsiella pneumoniae; test: Selectivity index, ratio of MIC for against KPC-2 producing Klebsiella pneumoniae isolate 212229 to MIC for against KPC-2 producing Klebsiella pneumoniae isolate 212229 in presence of BPL
# [31] = test system: Pseudomonas aeruginosa; test: Selectivity index, ratio of MIC for against IMP-4 producing Pseudomonas aeruginosa isolate 209471 to MIC for against IMP-4 producing Pseudomonas aeruginosa isolate 209471 in presence of BPL
# [32] = test system: Klebsiella pneumoniae; test: Selectivity index, ratio of MIC for against KPC-2 producing Klebsiella pneumoniae isolate 212232 to MIC for against KPC-2 producing Klebsiella pneumoniae isolate 212232 in presence of BPL
# [33] = test system: Pseudomonas aeruginosa; test: Antibacterial activity against IMP-4 producing Pseudomonas aeruginosa isolate 209321 after 18 hrs in presence of BPL by CLSI broth microdilution method; conditions: isolate 209321, 18 h; in short: as §1
# [34] = test system: Escherichia coli; test: Antibacterial activity against extended-spectrum beta-lactamase producing Escherichia coli isolate 209285 after 18 hrs by CLSI broth microdilution method; conditions: isolate 209285, 18 h
# [35] = test system: Klebsiella pneumoniae; test: Antibacterial activity against KPC-2 producing Klebsiella pneumoniae isolate 212423 after 18 hrs by CLSI broth microdilution method; conditions: isolate 212423, 18 h
# [36] = test system: Escherichia coli; test: Antibacterial activity against extended-spectrum beta-lactamase producing Escherichia coli isolate 208687 after 18 hrs by CLSI broth microdilution method; conditions: isolate 208687, 18 h
# [37] = test system: Klebsiella pneumoniae; test: Antibacterial activity against KPC-2 producing Klebsiella pneumoniae isolate 209632 after 18 hrs by CLSI broth microdilution method; conditions: isolate 209632, 18 h
# [38] = test system: Klebsiella pneumoniae; test: Selectivity index, ratio of MIC for against KPC-2 producing Klebsiella pneumoniae isolate 209632 to MIC for against KPC-2 producing Klebsiella pneumoniae isolate 209632 in presence of BPL
# [39] = test system: Pseudomonas aeruginosa; test: Selectivity index, ratio of MIC for against IMP-4 producing Pseudomonas aeruginosa isolate 209321 to MIC for against IMP-4 producing Pseudomonas aeruginosa isolate 209321 in presence of BPL
# [40] = test system: Klebsiella pneumoniae; test: Antibacterial activity against KPC-2 producing Klebsiella pneumoniae isolate 212229 after 18 hrs in presence of BPL by CLSI broth microdilution method; conditions: isolate 212229, 18 h; in short: as §1
# [41] = test system: Escherichia coli; test: Antibacterial activity against extended-spectrum beta-lactamase producing Escherichia coli isolate 106342 after 18 hrs in presence of BPL by CLSI broth microdilution method; conditions: isolate 106342, 18 h; in short: as §1
# [42] = test system: Escherichia coli; test: Selectivity index, ratio of MIC for against extended-spectrum beta-lactamase producing Escherichia coli isolate 106342 to MIC for extended-spectrum beta-lactamase producing Escherichia coli isolate 106342 in presence of BPL
# [43] = test system: Klebsiella pneumoniae; test: Antibacterial activity against KPC-2 producing Klebsiella pneumoniae isolate 209632 after 18 hrs in presence of BPL by CLSI broth microdilution method; conditions: isolate 209632, 18 h; in short: as §1
# [44] = test system: Pseudomonas aeruginosa; test: Antibacterial activity against IMP-4 producing Pseudomonas aeruginosa isolate 209471 after 18 hrs in presence of BPL by CLSI broth microdilution method; conditions: isolate 209471, 18 h; in short: as §1
# [45] = test system: Klebsiella pneumoniae; test: Antibacterial activity against KPC-2 producing Klebsiella pneumoniae isolate 212232 after 18 hrs in presence of BPL by CLSI broth microdilution method; conditions: isolate 212232, 18 h; in short: as §1
smiles,measurement,setting,value
CC(C)C(O/N=C(\C(=O)N[C@@H]1C(=O)N(S(=O)(=O)O)[C@@H]1COC(=O)CNC(=O)c1cc(=O)c(O)c[nH]1)c1csc(N)n1)c1cc(=O)c(O)cn1O (stereo not given in full),Selectivity Index,[1],4
same,MIC,[2],64 mg/L
same,MIC,[3],> 64 mg/L
same,MIC,[4],4 mg/L
same,MIC,[5],64 mg/L
same,MIC,[6],> 64 mg/L
same,Selectivity Index,[7],2
same,MIC,[8],8 mg/L
same,MIC,[9],> 64 mg/L
same,Selectivity Index,[10],1
same,MIC,[11],64 mg/L
same,MIC,[12],> 64 mg/L
same,MIC,[13],64 mg/L
same,MIC,[14],> 64 mg/L
same,Selectivity Index,[15],4
same,MIC,[16],> 64 mg/L
same,Selectivity Index,[17],8
same,MIC,[18],64 mg/L
same,Selectivity Index,[19],1
same,MIC,[20],> 64 mg/L
same,MIC,[21],32 mg/L
same,MIC,[22],> 64 mg/L
same,MIC,[23],16 mg/L
same,MIC,[24],16 mg/L
same,Selectivity Index,[25],1 - 2
same,Selectivity Index,[26],2
same,MIC,[27],16 mg/L
same,MIC,[28],16 mg/L
same,Selectivity Index,[29],2
same,Selectivity Index,[30],4
same,Selectivity Index,[31],1 - 2
same,Selectivity Index,[32],>4
same,MIC,[33],32 mg/L
same,MIC,[34],32 mg/L
same,MIC,[35],> 64 mg/L
same,MIC,[36],32 mg/L
same,MIC,[37],> 64 mg/L
same,Selectivity Index,[38],4
same,Selectivity Index,[39],2
same,MIC,[40],> 64 mg/L
same,MIC,[41],16 mg/L
same,Selectivity Index,[42],1
same,MIC,[43],> 64 mg/L
same,MIC,[44],> 64 mg/L
same,MIC,[45],16 mg/L
